Screening results deposited in PubChem BioAssay by Broad Institute.
Sampled rows, rich in hits. Any-hit rate of the full collection: about 2.7%.
S100A4 MyoIIA: inhibitors of S100A4-myosin IIA peptide binding, primary screen, biochemical, fluorescence polarization, TAMRA-MyoIIA peptide | inhibition, % at 10.7 µM | hit rate 0.14% among 360,000;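 active means mean inhibition of at least 70% across replicates, with every replicate also reaching that level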
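System – human S100A4 monomer protein, biochemical binding assay · Buffer or medium – Calcium-containing HEPES buffer, pH 7.2 · Timing – 5 min between mix addition and reading · Also added – TAMRA-labelled myosin IIA heavy-chain peptide probe, 5 nM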
E-sel inducer: E-selectin induction in HUVECs, primary screen, imaging, HUVEC, immunofluorescence imaging, single point; P16581; normalized: neutral wells 0, TNF-alpha wells 100; activation, % at 7.58 µM; hit rate 0.37% among 260,000;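 active means mean E-selectin-positive cell signal at least 10% of the positive control, reached in at least 60% of replicates, without over 20% cell loss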
Target sequence (P16581 whole entry, looked up): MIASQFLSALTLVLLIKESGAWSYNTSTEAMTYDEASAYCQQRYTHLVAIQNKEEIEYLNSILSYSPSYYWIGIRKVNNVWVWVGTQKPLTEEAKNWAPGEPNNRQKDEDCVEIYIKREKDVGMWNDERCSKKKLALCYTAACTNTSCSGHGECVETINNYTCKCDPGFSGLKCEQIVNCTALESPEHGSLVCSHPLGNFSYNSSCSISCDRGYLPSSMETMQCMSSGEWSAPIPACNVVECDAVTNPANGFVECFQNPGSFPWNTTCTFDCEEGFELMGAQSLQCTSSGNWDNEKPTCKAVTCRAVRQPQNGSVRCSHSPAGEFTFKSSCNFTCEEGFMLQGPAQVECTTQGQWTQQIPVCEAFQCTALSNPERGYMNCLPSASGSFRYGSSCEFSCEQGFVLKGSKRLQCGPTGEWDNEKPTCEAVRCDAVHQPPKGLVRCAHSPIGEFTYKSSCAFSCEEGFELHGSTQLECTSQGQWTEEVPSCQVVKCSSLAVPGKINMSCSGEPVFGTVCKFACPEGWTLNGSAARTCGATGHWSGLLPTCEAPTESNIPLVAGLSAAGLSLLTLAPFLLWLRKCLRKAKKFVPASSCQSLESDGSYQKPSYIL
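assay system = HUVEC, human umbilical vein endothelial cells | input = 3,000 HUVEC seeded per well | medium = EGM-2 growth medium on 0.1% gelatin-coated wells | dosing = one compound dose added by pin transfer | signal = immunofluorescence imaging | read-out basis = % PE-positive cells | control set = TNF-alpha, DMSO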
HIV Env fusion: inhibitors of HIV-1 Env-driven cell-cell fusion, primary screen, HeLa-JRFL effector, CEM21 target cells, luciferase. inhibition, % at 12.3 µM. hit rate 1.1% among 360,000;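 active means mean replicate inhibition score of at least 50 and every replicate individually at or above 50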;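 further: 0% = plate neutral controls and 100% = maraviroc near 300 nM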
FGF22 binding-1: binders of human FGF22 protein, primary screen, FGF22 synaptogenesis inhibitor project, biophysical, thermal shift, single point. Fibroblast growth factor 22 (Homo sapiens), Q9HCT0. recombinant FGF22 thermal shift, SYPRO orange fluorescence; percent of sucrose octasulfate shift, DMSO zero. activity (Tm shift, normalised), % at 9.99 µM. hit rate 1.5% among 340,000. AID 651658, 2012;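 active means mean Tm shift, scaled 0 neutral to 100 positive control, at about 1.3% or above, every replicate too, limit read from the data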
CFTR F508del cor: F508del CFTR correction, initial screen, CFBE line, single point; CFBE cells, YFP halide quenching; stimulated with forskolin plus potentiator P3; % fluorescence drop versus neutral controls; hit rate 0.36% among 350,000; activity (quench increase), % at 7.58 µM;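 active means mean added fluorescence quench of at least 8% versus neutral control, with both replicates also reaching 8%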;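 further: cells transiently co-express mutant CFTR-F508del with the halide-sensitive YFP; corrector assay measuring rescue of mutant channel to the surface after 24 h compound exposure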
FGF22 binding-2: binders of human FGF22 protein, dose response, FGF22 synaptogenesis inhibitor project, biophysical, thermal shift, cherry-pick retest; shares compounds with FGF22 binding-1; recombinant FGF22 thermal shift, SYPRO orange fluorescence; thermal shift activity, °C (ΔTm) at 38 µM; hit rate 2% among 1,000; AID 720646, 2013;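 active means fitted rise in melting shift crosses a set limit at or below the top valid dose tested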
SYPRO no-protein: compound-only thermal shift signal without protein, dose response, artefact control for FGF22 binder project, biochemical, cherry-picked samples, RT-PCR instrument | shares compounds with FGF22 binding-1 | compound-only SYPRO orange thermal shift counter-screen, no protein | AC50, µM (titrated, usually from 38 µM) | hit rate 2% among 1,000 | AID 743019, 2013;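 active means rising signal whose fitted curve reaches the 0.54 level within the top valid dose, showing a melting point, actives reach about 13 µM in these data; inactive means the rest, including activity in the opposite direction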; further: value is where the raw curve crosses a fixed level and not half-maximal
Active calls of the source: *; i = inactive; nt = no result given; ! = not confirmed by another sample; [ ] = dose if it differs, or a comment.

SMILES	S100A4 MyoIIA	E-sel inducer	HIV Env fusion	FGF22 binding-1	CFTR F508del cor	FGF22 binding-2	SYPRO no-protein
CN(C)CC(=O)N[C@H]1CC[C@H](CC(=O)O)O[C@@H]1CO	7	0	nt	nt	1	nt	nt
COc1cc(-c2nc(C)c(C(C)=O)n2O)ccc1OCC(=O)Nc1ccc(Cl)cc1	1	5	10	2.5*	0	-0.17	i
CNC[C@H]1Oc2ccc(NC(=O)Nc3ccc(OC)cc3)cc2C(=O)N([C@H](C)CO)C[C@@H]1C	-5	nt	-3[16.7 µM]	1.4*	0	0.098[42 µM]	i
C/C(=N\NC(=O)COc1ccc(C)cc1C(C)C)c1cc2ccccc2o1	2	nt	-2	20*	2	-0.056	i
O=C(O)c1ccc(NS(=O)(=O)c2ccc(C(=O)Nc3ccccc3)cc2)cc1	1	0	25	0	1	nt	nt
CC(=O)OCC1=C(C(=O)O)N2C(=O)C(NC(=O)CCn3nc(C)c(Cl)c3C)C2SC1 (stereo not given)	-5	nt	-33	0	-1	nt	nt
CO[C@@H](CN(C)S(=O)(=O)c1ccc(Cl)cc1)[C@@H](C)CN([C@H](C)CO)S(=O)(=O)c1cccc(Cl)c1	1	0	64*[16.7 µM]	1.4*	3	-0.21	i
COc1ccc(C(=O)Nc2ccccc2N2CCOCC2)cc1S(=O)(=O)N1CCOCC1	0	nt	1	21*	5	0.026	i
C[C@@H]1CN([C@H](C)CO)C(=O)c2cc(NC(=O)C3CCCCC3)ccc2O[C@@H]1CN(C)C(=O)Nc1ccc(F)cc1	2	-2	5[16.7 µM]	1	0	nt	nt
CCCNC(=O)N1C[C@@H]2[C@H](c3ccccc31)[C@H](CO)N2C(=O)c1ccccc1	nt	0	nt	nt	-2	nt	nt
O=C(N[C@@H]1CC[C@H](CC(=O)N2CCN(c3ccccc3)CC2)O[C@@H]1CO)c1ccccc1	2	0	0[16.7 µM]	1.9*	-1	-0.057[42 µM]	i
COc1ccccc1-c1cccc(-c2nc(C(=O)NCc3ccncc3)cc3c2[C@@H](CCO)N([S@](=O)C(C)(C)C)C3)c1	-21	1	-13[16.7 µM]	24*	-2	0.11	i
CC(C)Oc1ccc(F)cc1-c1cc(C(=O)NCc2cccs2)[nH]n1	16	0	nt	1.6*	5	-0.075	i
Cn1cnc(S(=O)(=O)N2CC[C@@H]3[C@H](CO)Nc4ccc(C#Cc5ccc(F)cc5)cc4[C@@H]32)c1	13	0	nt	-1	2	nt	nt
COc1ccc(C(=O)CC(C#N)c2ccc3c(c2)OCO3)cc1OC (stereo not given)	-21	0	-3	0	0	nt	nt
O=C1C=CCCN1S(=O)(=O)/C=C/c1ccccc1	-21	nt	-142[16.7 µM]	17*	-5	0.039	i
CCCC(=O)Nc1ccc2c(c1)C(=O)N(C)C[C@H](OC)[C@H](C)CN(C(=O)c1ccncc1)[C@H](C)CO2	7	1	8[16.7 µM]	nt	1	nt	nt
COc1ccc(-c2nc3ccc([N+](=O)[O-])cc3[nH]2)cc1	3	-2	-203	2.6*	nt	0.11	i
CCc1ccc(NC(=O)COc2coc(CN3CCN(c4ccccc4)CC3)cc2=O)cc1	0	nt	nt	2.6*	1	0.13	i
O=C(c1cccc(F)c1)N1C[C@@H]2[C@H](c3ccccc31)[C@H](CO)N2C(=O)C1CCCCC1	-3	0	nt	66*	-4	-0.081[42 µM]	i
COc1ccc(S(=O)(=O)N(C)C[C@H]2OCCCC[C@H](C)Oc3ccc(NC(=O)NC4CCCCC4)cc3C(=O)N([C@H](C)CO)C[C@H]2C)cc1	-6	nt	-23[16.7 µM]	1	0	nt	nt
